Hits are enriched below; roughly 2.2% of the tested compounds scored in any of these assays.
Yeast superoxide: yeast age-related superoxide inhibition as caloric restriction mimetic; S. cerevisiae aged cells, superoxide DHE fluorescence; hits give low values; superoxide response (% of plate mean), % at 10 µM; hit rate 0.18% among 330,000;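 active = superoxide response under a set limit, about three screen SD below normal, cut at about 65% in these data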;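 note: yeast aged for seven days with compound at 30 °C before DHE staining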
Cneo AK release: causes C. neoformans cell lysis; adenylate kinase release luminescence, 4 h; normalised: neutral wells 0, clomiphene wells 100; lysis activity, % at 15 µM; hit rate 0.2% among 360,000;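 active = mean lysis activity across replicates of at least 80%, whatever share of replicates individually reach that level; inactive = mean lysis activity below 80%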
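Material – log-phase Cryptococcus neoformans yeast cells · Input – 5 × 10^6 yeast cells/mL · Medium – fresh YPD growth medium · Doses – single compound concentration per well · Timing – static 4 h at 37 °C with compound, 1 h detection · Detection – adenylate kinase release luminescence · Read-out – signal increase indicating cell lysis · Control set – Clomiphene as positive lysis control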
PglD inh: blocks C. jejuni PglD acetyltransferase activity; inhibition, % at 12.5 µM; hit rate 0.098% among 360,000; purified PglD enzyme, DTNB colorimetric CoA detection; AID 602405; in the data active = inhibition above about 16%, passing the limit was not always enough
Mot1-301 SUMO: blocks SUMOylation pathway, rescuing yeast Mot1-301 growth. hit rate 1% among 320,000. growth rescue, % at 18.8 µM. S. cerevisiae Mot1-301 growth rescue, ATP luminescence, 38.5C; percent above DMSO median, 100 means doubled;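 active = every valid replicate shows activation above 250% relative to neutral control wells; inactive = the rest, any valid replicate at or below 250%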
Ecoli rRNA inh: inhibitors of bacterial rRNA selective over humanized ribosomes; E. coli WT GFP vs humanized-ribosome RFP mutants, fluorescence, 24 h; hits give low values; DMSO median 0, no signal -100; GFP signal change (wild-type ribosome), % (no concentration beside the values); hit rate 1.6% among 350,000;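 active = significant combined selectivity score with lowered wild-type GFP, culture density cut under 30%, mutant RFP and density less affected; inactive = any of these conditions unmet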
Numbers stand for hits; 0 = inactive; - = not tested or not shown; ! = not active in a repeat.

SMILES	Yeast superoxide	Cneo AK release	PglD inh	Mot1-301 SUMO	Ecoli rRNA inh
COc1ccc(NC(=O)c2ccc3[nH]c(C)c(C)c3c2)cc1	0	0	0	0	-25
COc1ccc(Cl)cc1NC(=O)CN1CCCC1	0	-	-	0	0
O=C(C[C@H]1CC[C@@H]2[C@H](COC[C@@H](O)CN2S(=O)(=O)c2cccc(Cl)c2)O1)NC1CCC1	-	0	0	-	0
CC(C)NC(=O)Nc1ccc2c(c1)C(=O)N([C@@H](C)CO)C[C@@H](C)[C@@H](CN(C)S(=O)(=O)c1ccc(Cl)cc1)OCCCC[C@@H](C)O2	-	102	0	-	0
COc1ccc(Nc2nc(N)c([N+](=O)[O-])c(N3CCOCC3)n2)cc1	0	0	0	0	-28
Cc1nn(C(C)(C)C)c(C)c1/C=N/OC(=O)Nc1ccc(Cl)cc1	0	0	0	0	-27
Clc1ccccc1-c1nc2nc3ccccc3nc2n1-c1ccc2c(c1)OCO2	0	0	0	0	-26
O=[N+]([O-])c1ccccc1S(=O)(=O)Oc1ccc(/C=N/n2cnnc2)cc1	0	-	-	0	-
COc1cccc(S(=O)(=O)Nc2ccc3c(c2)[C@@H]2C[C@@H](CC(=O)NCc4cccc(F)c4)O[C@H](CO)[C@@H]2O3)c1	-	106	0	-	0
CC(=O)N(C)C[C@H]1Oc2cc(C#Cc3ccccc3)ccc2S(=O)(=O)N([C@@H](C)CO)C[C@H]1C	-	0	0	-	0
CC1(c2cccc(Br)c2)NC(=O)N(CC(=O)Nc2ccc3c(c2)OCO3)C1=O (stereo not given)	0	0	0	0	-22.0
CCOc1cc(C(=S)N2CCOCC2)ccc1OC(=O)c1ccccc1	0	0	0	0	0
CCOC(=O)c1cnc(-c2ccccc2)[nH]c1=O	0	0	0	320	-
COc1cccc(C(=O)Nc2ccc3c(c2)OC[C@@H](C)N(CC2CC2)C[C@@H](C)[C@H](OC)CN(C)C3=O)c1	-	0	0	-	0
CCc1nc2ccccc2c(=O)n1NC(=O)c1c(O)c2ccccc2n(CC)c1=O	0	-	-	0	-30
Cc1cc(C)c(O)c(-c2cc(C(=O)Nc3cccnc3)[nH]n2)c1	0	-	-	0	-33
COc1ccc(-n2c(-c3ccc(Cl)cc3)c[n+]3c2CCCCC3)cc1	0	0	0	0	-32
CC(NC1CCCCC1)C(=O)NN=C(c1ccccc1)c1ccccc1 (stereo not given)	0	-	-	0	-25.4
CC1CCCN(C(=O)Cc2cccc3ccccc23)C1 (stereo not given)	0	0	0	0	-28.6
COc1ccccc1Cn1c(/C=C/c2ccccc2)nc2ccccc21	0	-	-	407.7	-
CCOc1ccc(N/C(SC)=C(/C#N)C(N)=O)cc1	0	0	0	0	-
O=C(Nc1ccccc1)N1CCN(c2nc(-c3ccccc3)ns2)CC1	0	-	-	0	-30
O=C(C(=O)c1ccc(O)cc1)c1ccccc1	0	-	-	356.3	0
N#Cc1ccc(OCC(=O)N2CCN(S(=O)(=O)c3ccc(Cl)s3)CC2)cc1	0	0	0	0	-20
CC(=O)c1c(N2CCCC2)[nH]c(-c2ccccc2)nc1=S	0	-	-	0	0
SMILES	Yeast superoxide	Cneo AK release	PglD inh	Mot1-301 SUMO	Ecoli rRNA inh
CNC[C@H]1Oc2c(NS(=O)(=O)c3cccs3)cccc2C(=O)N([C@H](C)CO)C[C@@H]1C	0	95.6!	0	0	0
O=[N+]([O-])c1ccccc1NCc1c(O)ccc2ccccc12	0	0	0	0	-22
CN(C)C(=O)C[C@@H]1C[C@H]2c3cc(NS(=O)(=O)c4ccccc4)ccc3O[C@H]2[C@H](CO)O1	-	0	0	-	0
CC(=O)c1cccc(NC(=O)Nc2cnn(Cc3ccc(F)cc3)c2)c1	-	-	-	-	-22
CCOC(=O)c1ccc2[nH]c3c(c2c1)CCCC3O (stereo not given)	0	-	-	0	-32
O=C(NCC[C@@H]1CC[C@@H](NC(=O)C2CCOCC2)[C@H](CO)O1)c1ccc(F)cc1	-	0	0	-	0
C[C@@H]1CCCCO[C@@H](CN(C)C(=O)C2CCCCC2)[C@H](C)CN([C@@H](C)CO)C(=O)c2cc(NS(=O)(=O)c3ccc(Cl)cc3)ccc2O1	-	0	0	-	0
CN1C(=O)c2cc(NS(C)(=O)=O)ccc2OC[C@H]2O[C@@H](CC(=O)NC3CCCCC3)CC[C@H]21	-	0	0	-	0
CC1(C(=O)NS(=O)(=O)c2cccc(F)c2)CCN1C(=O)C1(c2ccc(Cl)cc2)CCC1 (stereo not given)	-	0	0	-	-16.4
O=C(OCC(=O)c1ccc[nH]1)c1ccc([N+](=O)[O-])cc1	0	0	0	0	0
CCc1ccc(NC(=O)N(CCCN2CCOCC2)C(C)c2cc3cccc(OC)c3o2)cc1 (stereo not given)	0	0	0	0	-22
O=C(c1ccccc1)N1CC(=O)N2[C@@H](CO)[C@H](c3ccc(/C=C/c4ccccc4)cc3)[C@@H]2C1	-	-	-	-	0
COc1cc(C(=O)NCC(=O)Nc2c(C)cccc2C)ccc1OCc1ccccc1	0	0	0	0	0
CC(C)NC(=O)Nc1ccc2c(c1)C(=O)N([C@@H](C)CO)C[C@@H](C)[C@@H](CN(C)Cc1ccc3c(c1)OCO3)OCCCC[C@@H](C)O2	-	0	0	-	0
COc1ccc(-c2cnc3c(c2)C(=O)N([C@@H](C)CO)C[C@@H](C)[C@@H](CN(C)C(=O)C2CCC2)O3)cc1	-	0	0	-	0
CCCCC(CC)C(=O)Oc1ccc(O)c(C(C)(C)C)c1 (stereo not given)	0	0	0	0	-22
Cn1c(-[n+]2c(-c3ccccc3)cc(-c3ccccc3)cc2-c2ccccc2)nc2c([N+](=O)[O-])cccc21	0	0	0	0	-21.7
O=C(COC(=O)C1COc2ccccc2O1)NC(=O)NC1CCCCC1 (stereo not given)	0	0	0	0	-
COc1ccc2c3c([nH]c2c1)[C@@H](CO)N(C(=O)Nc1ccc(F)cc1)CC31CN(Cc2nccs2)C1	-	-	-	-	0
CC(Cl)C(=O)NN=C(c1ccccc1)c1ccccc1 (stereo not given)	0	0	0	467.7	0
CN(C)c1ccnc(Oc2ccc(C(C)(C)C)cc2)c1C#N	0	0	0	355.6	-
Cn1c(/C=C/c2ccccc2)nc2ccccc21	0	-	-	0	-24.1
O=C(COc1cccc2cccnc12)N/N=C/c1cccn1-c1ccc(F)cc1	0	-	-	0	-41
O=C(NCc1cccs1)c1cccc(S(=O)(=O)N2CCCCC2)c1	0	0	0	0	-
COc1ccccc1NC(=O)N[C@H]1CC[C@H](CC(=O)NCc2ccc(Cl)c(Cl)c2)O[C@H]1CO	-	0	0	-	0
O=[N+]([O-])c1cccc(-c2ccc(CN3CCN(c4ccccc4)CC3)o2)c1	0	0	0	0	0
O=C1CN(S(=O)(=O)Cc2ccccc2)C[C@@H]2[C@@H](c3ccc(C#CCC4CCCC4)cc3)[C@H](CO)N12	-	-	-	-	0
CN[C@H](CC(=O)O)C(=O)O	0	0	0	307	-
NC(=O)c1ncc(C(F)(F)F)cc1Oc1cccc(C(F)(F)F)c1	0	0	0	309	-
